Results filed as inconclusive are left out. Activity calls are given as the source filed them.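 How the source made its calls, unless noted: active means viability increase at or above a cutoff of the median across tested compounds plus 3 SD (cut at about 8.5% in these data, passing the limit was not always enough); inconclusive means some gains above the cutoff, reason not given; inactive means the rest.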
Key:
[1] = OD615 S. cerevisiae growth inhibition, permissive medium, pilot counter-assay, permissive growth control for S. cerevisiae lifespan shortening project (AID 705;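 active means growth inhibition above 25% in both replicates, a cutoff set 3 SD above the mean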); settings: OD615, 24 h, at 10 µM, hits give high values
Summary of the method: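 Timing: 24 h exposure, 30 °C / Material: Saccharomyces cerevisiae strain carrying genetically modified DeaD replicative-lifespan system / Signal: OD at 615 nm / Compound: 10 µM single dose, 0.25% DMSO / Medium: SC raffinose/galactose permissive medium / Evaluation: reduction in yeast growth (OD615)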

[2] = Restrictive medium S. cerevisiae growth inhibition, OD615, pilot screen of yeast lifespan reduction project, restrictive growth control (AID 706;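 active means growth inhibition above a set limit, 3 SD over mean compound inhibition, in both replicates, cut at about 43% in these data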;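 further: modified DeaD lifespan yeast strain shifted to restrictive glucose medium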); settings: OD615, 48 h, at 10 µM, hits give high values
Summary of the method: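 System: Engineered S. cerevisiae DeaD strain | Detection: OD615 | Buffer or medium: CSMM-D glucose medium | Doses: 10 µM compound, 0.25% DMSO | Timing: 4 h pre-growth plus 48 h compound exposure, 30 °C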

[3] = viability gain of MRP-1-high H69AR cells under doxorubicin, pilot screen, MRP-1 activator project, CellTiter-Glo, duplicate (AID 807); settings: H69AR viability with doxorubicin, CellTiter-Glo luminescence; at 10 µM; hits give high values;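 further: compound pretreatment 18-22 h then 72 h combined with doxorubicin; 0% = doxorubicin alone and 100% = vehicle without doxorubicin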
[4] = growth suppression of beta-catenin knockout HCT116, pilot screen, human colon tumor cells (AID 823;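 active means cell viability at or below a set limit in both duplicate runs, the limit being the all-compound median minus 4 SD, cut at about 23% in these data, passing the limit was not always enough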;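 further: 0% = wells killed by 20 µM Hyamine and 100% = untreated DMSO cell wells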); settings: CellTiter-Glo, 60 h, at 10 µM, hits give low values
[5] = growth suppression of PTEN-deleted HCT116, pilot screen, cell-based, HCT116 clonal line, CellTiter-Glo (AID 824;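 active means viability at or below 27.92% in each of two runs, the all-compound median minus 4 SD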;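 further: 0% = 20 µM Hyamine control and 100% = vehicle cell control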); settings: 60 h, at 10 µM, hits give low values
[6] = inhibitors of the yeast RAM network, pilot screen, dse1pr::URA3 reporter, 5-FOA selection (AID 869;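 active means inhibition over a set limit, the all-compound mean plus 3 SD, in both replicate runs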;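 further: 0% = DMSO wells with no growth and 100% = 10 µM 1-NA-PP1 with full growth; RAM network block rescues cells from 5-FOA so hits raise OD615 growth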); settings: S. cerevisiae dse1pr::URA3 5-FOA growth, OD615, 2 d; at 10 µM; hits give high values; strain carries analog-sensitive mutant Cbk1 kinase
[7] = RAM signaling pathway blockade in yeast – S. cerevisiae, Pdr1DBD-CYC8 efflux-inhibited sensitized strain, primary screen (AID 1298;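 active means RAM network inhibition above 8.4% in each of two replicates, 3 SD over the compound average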;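 further: 0% = DMSO untreated cells without growth and 100% = 10 µM 1-NA-PP1 full growth; higher means more yeast growth rescued from 5-FOA killing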); settings: S. cerevisiae cbk1-as DSE1-URA3 strain, 5-FOA growth OD615, 2 d; at 50 µM; hits give high values

CSC1=C(C#N)C(c2ccc(C(C)C)cc2)CC(=O)N1 (stereo not drawn)
inactive: growth inhibition [1] -4.75% | growth inhibition [2] -18.3% | viability increase [3] 0.04% | viability [4] 99.6% | viability [5] 91% | inhibition [6] 2% | RAM network inhibition [7] 1.87%

COc1ccc(C)cc1NC(=O)c1ccoc1C
inactive: growth inhibition [1] -1.21% | growth inhibition [2] 4.09% | viability increase [3] 0.93% | viability [4] 99.5% | viability [5] 87.8% | inhibition [6] 0.62% | RAM network inhibition [7] 7.87%

COC(=O)c1cc2c(s1)-c1ccccc1OC2
inactive: growth inhibition [1] -11.1% | growth inhibition [2] 4.14% | viability increase [3] -4.57% | viability [4] 101% | viability [5] 95.7% | inhibition [6] 1.39% | RAM network inhibition [7] 3.14%

COc1ccc(C(=O)c2cn[nH]c2-c2cc(Cl)ccc2O)cc1
inactive: growth inhibition [1] 3.93% | growth inhibition [2] 4.28% | viability increase [3] -1.77% | viability [4] 87.7% | viability [5] 78.7% | inhibition [6] 1.17% | RAM network inhibition [7] 3.53%

CCCSc1nnc(Cn2c(=O)sc3ccccc32)n1-c1ccccc1
inactive: growth inhibition [1] -9.77% | growth inhibition [2] 3.11% | viability increase [3] 1.4% | viability [4] 92.6% | viability [5] 81.3% | inhibition [6] 3.3% | RAM network inhibition [7] 11%

CN(Cc1ccccc1)c1nc2c(c(=O)n(C)c(=O)n2C)n1CCSc1ncccn1
inactive: growth inhibition [1] -11.7% | growth inhibition [2] -3.17% | viability increase [3] -2.71% | viability [4] 93.8% | viability [5] 87.1% | inhibition [6] 1.42% | RAM network inhibition [7] 3.63%

CN1CCN(C(=O)C2CC(=O)N(c3ccc(F)c(Cl)c3)C2)CC1 (stereo not drawn)
inactive: growth inhibition [1] -6.12% | growth inhibition [2] -6.44% | viability increase [3] -0.63% | viability [4] 96% | viability [5] 95.9% | inhibition [6] 2.12% | RAM network inhibition [7] 3.12%

C=C(C)Cn1c(N2CCCC2)nc2c1c(=O)[nH]c(=O)n2C
inactive: growth inhibition [1] -1.91% | growth inhibition [2] -5.8% | viability increase [3] -1.97% | viability [4] 108% | viability [5] 96.6% | inhibition [6] 1.32% | RAM network inhibition [7] 2.05%

Cc1cc(N2CCOCC2)nc(NCc2ccccc2)n1
inactive: growth inhibition [1] 3.04% | growth inhibition [2] -5.48% | viability increase [3] -3.86% | viability [4] 72% | viability [5] 64.8% | inhibition [6] 1.17% | RAM network inhibition [7] 4.85%

Reference: PubChem BioAssay
